# Experimental data as given in paper PMC7569488 (Science signaling, 2020).
# Changes are numbered by the printed parent chain.
# What was measured:
# MKP3 and MKP1 = conditions: cited from earlier work
# ERK1/2 [1] = assay: ERK1/2 phosphorylation in MEFs; type: cell-based, mouse; conditions: Mkp5−/− MEFs
# Outline: (§1)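 Mouse embryo fibroblasts were derived from Mkp5+/+ and Mkp5−/− embryos (days 13-14) and spontaneously immortalized. Cells were treated with test compound overnight, serum-starved 4 h, then stimulated with TGF-β1 (1 ng/ml) for 10 min. Lysates were immunoblotted for phospho- and total MAPK, and the ratio was quantified by fluorescence imaging. 3-6 independent experiments; means ± SEM; t-test.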
# C2C12 myoblasts [2] = assay: C2C12 myoblast differentiation; type: cell-based, mouse; conditions: C2C12, 72 h
# Outline: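 C2C12 myoblasts were plated in growth medium, then switched to DMEM with 0.1% FBS, 5 μg/mL insulin and 5 μg/mL selenium, plus DMSO vehicle or test compound. Differentiation ran 72 hr. Cells were stained with MF20 antibody (myosin heavy chain) and DAPI. Fusion index = % of nuclei in myotubes with ≥2 nuclei over total nuclei, counted from ≥10 fields. Means ± SEM; two-tailed t-test.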
# Smad2 = assay: TGF-β1-mediated Smad2 phosphorylation in MEFs; type: cell-based, mouse; conditions: TGF-β1 1 ng/ml 10 minutes
# MKP5-CD [3] = target: T1, MKP5-CD (Homo sapiens, UniProt Q9Y6W6); assay: Phosphate sensor steady-state kinetic assay with full-length p38α MAPK substrate; type: biochemical
# T1 sequence (Q9Y6W6 320-467): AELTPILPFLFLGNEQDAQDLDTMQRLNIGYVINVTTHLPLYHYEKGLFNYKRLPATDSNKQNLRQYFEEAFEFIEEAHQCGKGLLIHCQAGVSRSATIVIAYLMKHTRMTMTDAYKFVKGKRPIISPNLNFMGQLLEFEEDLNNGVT
# JNK [4] = assay: JNK phosphorylation in MEFs; type: cell-based, mouse
# Outline: as §1
# MKP5 single mutant T432D = target: T2, MKP5 single mutant T432D (Homo sapiens, UniProt Q9Y6W6, T432D); assay: Malachite green assay, MKP5 T432D mutant; type: biochemical
# T2 sequence (Q9Y6W6 320-467 T432D): T1 sequence (Q9Y6W6 320-467) with T113D
# MKP5-CD [5] = target: T1, MKP5-CD; assay: DiFMUP steady-state kinetic assay; type: biochemical; conditions: DiFMUP substrate
# ERK1/2 [6] = assay: ERK1/2 activation in C2C12 myoblasts; type: cell-based, mouse; conditions: even at the highest concentration
# Outline: (§2)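 C2C12 myoblasts (ATCC) were treated with test compound (0, 10, 25, 50 μM) overnight, serum-starved 4 h, lysed and immunoblotted. Antibodies: phospho-ERK1/2 Thr202/Tyr204, phospho-JNK Thr183/Tyr185, phospho-p38α Thr180/Tyr182, plus the matching total proteins. The pMAPK/MAPK ratio was quantified by direct fluorescence imaging. Four independent experiments; means ± SEM; two-tailed t-test.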
# Solubility = type: physicochemical
# JNK [7] = assay: JNK activation in C2C12 myoblasts; type: cell-based, mouse; conditions: highest concentration of Compound 1
# Outline: as §2
# p38α MAPK [8] = assay: p38α MAPK phosphorylation in MEFs; type: cell-based, mouse
# Outline: as §1
# PTP-1B = target: T3, PTP-1B (Homo sapiens, UniProt P18031); assay: Phosphatase selectivity assay, PTP-1B; type: biochemical
# T3 sequence (P18031 1-435): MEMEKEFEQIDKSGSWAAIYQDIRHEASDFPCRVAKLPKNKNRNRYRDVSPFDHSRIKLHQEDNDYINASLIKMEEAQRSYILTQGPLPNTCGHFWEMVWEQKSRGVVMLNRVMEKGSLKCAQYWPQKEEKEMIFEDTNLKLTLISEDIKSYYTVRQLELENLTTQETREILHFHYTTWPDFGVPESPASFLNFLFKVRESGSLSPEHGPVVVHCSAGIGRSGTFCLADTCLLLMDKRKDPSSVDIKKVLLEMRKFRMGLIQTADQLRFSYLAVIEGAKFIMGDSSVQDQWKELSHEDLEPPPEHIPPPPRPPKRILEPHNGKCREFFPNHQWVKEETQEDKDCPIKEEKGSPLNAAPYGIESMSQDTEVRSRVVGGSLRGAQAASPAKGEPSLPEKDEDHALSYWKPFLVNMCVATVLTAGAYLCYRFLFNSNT
# MKP5 single mutant M431L = target: T4, MKP5 single mutant M431L (Homo sapiens, UniProt Q9Y6W6, M431L); assay: Malachite green assay, MKP5 M431L mutant; type: biochemical
# T4 sequence (Q9Y6W6 320-467 M431L): T1 sequence (Q9Y6W6 320-467) with M112L
# [9] = target: T5, MKP5 M431L/T432D double mutant (Homo sapiens, UniProt Q9Y6W6, M431L/T432D); assay: Malachite green assay, MKP5 M431L/T432D double mutant; type: biochemical; conditions: p38α MAPK phosphopeptide
# T5 sequence (Q9Y6W6 320-467 M431L/T432D): T1 sequence (Q9Y6W6 320-467) with M112L, T113D
# [10] = test system: MKP5-CD Tyr^435 mutants (alanine, serine, tryptophan); assay: Binding and inhibition experiments with Tyr435 mutants; type: biochemical, human; conditions: Y435A, Y435S, Y435W
# p38α MAPK [11] = assay: p38α MAPK activation in C2C12 myoblasts; type: cell-based, mouse; conditions: highest concentration of Compound 1, dose-dependent
# Outline: as §2
# C2C12 myoblasts [12] = assay: C2C12 myoblast proliferation; type: cell-based, mouse; conditions: C2C12, 72 hr
# MKP7 = assay: p38α MAPK phosphopeptide phosphatase assay, MKP7; type: biochemical; conditions: p38α MAPK phosphopeptide substrate
# Outline: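 MKP7-CD (residues 156-301) and MKP5-CD were E. coli-expressed and thrombin-cleaved. Each was assayed with the p38α MAPK diphosphopeptide DDE(Nle)(pT)G(pY)VATR, and released phosphate was detected by malachite green. Activity was normalized to DMSO control and fit to a hyperbolic inhibition equation. The IC50 for MKP7-CD was compared with the IC50 for MKP5-CD.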
# MKP5-CD [13] = target: T1, MKP5-CD; assay: Transient stopped-flow kinetic assay with DiFMUP; type: biochemical
# [14] = test system: MKP5 mutants M431L, T432D and M431L/T432D; assay: Binding affinity for Met431/Thr432 mutants; design: species or system human
# MKP3 = assay: DiFMUP phosphatase assay, MKP3; type: biochemical; conditions: DiFMUP substrate
# MKP5-CD [15] = target: T1, MKP5-CD; assay: Malachite green phosphatase assay with p38α MAPK phosphopeptide substrate; type: biochemical
smiles,measurement,setting,value
O=C1/C(=C/c2ccccc2)C(NC2CCCCC2)c2ccccc21 (centres unmarked) [BCI],relative potency MKP3 versus MKP1,MKP3 and MKP1,relative equipotency
"CSc1scc2c1-c1nc(SCC(=O)C(C)(C)C)ncc1CC2 [Compound 1, 3,3-dimethyl-1-((9-(methylthio)-5,6-dihydrothieno[3,4-h]quinazolin-2-yl)thio)butan-2-one]",ERK1/2 phosphorylation,ERK1/2 [1],unaffected
same,myoblast differentiation (myotube fusion index),C2C12 myoblasts [2],significantly increased
same,TGF-β1-mediated Smad2 phosphorylation,Smad2; Mkp5+/+ MEFs,inhibited TGF-β1-mediated Smad2 phosphorylation
same,TGF-β1-mediated Smad2 phosphorylation,Smad2; Mkp5−/− MEFs,failed to inhibit Smad2 phosphorylation further
same,Ki,MKP5-CD [3],8.9 ± 2.2 µM
same,α (mixed-mechanism inhibition),MKP5-CD [3]; full-length p38α MAPK substrate,≈ 17.4
same,phosphorylation of JNK,JNK [4]; Mkp5−/− MEFs,did not result in additional phosphorylation
same,phosphorylation of JNK,JNK [4]; wild type MEFs,dose-dependent increase
same,IC50,MKP5 single mutant T432D,61 µM
same,α (mixed mechanism of inhibition),MKP5-CD [5],4.2
same,activation of ERK1/2,ERK1/2 [6],did not alter the activation of ERK1/2
same,solubility,Solubility,modest solubility
same,JNK activation,JNK [7],up to 2 fold
same,phosphorylation of p38α MAPK,p38α MAPK [8]; Mkp5−/− MEFs,did not result in additional phosphorylation
same,phosphorylation of p38α MAPK,p38α MAPK [8]; wild type MEFs,dose-dependent increase
same,IC50,PTP-1B,> 100 µM
same,IC50,MKP5 single mutant M431L,99 µM
same,inhibition of MKP5 M431L/T432D double mutant,[9],nearly abolished inhibition
same,binding to and inhibition of Tyr435 mutants,[10],capable of binding to and inhibiting the activity of only the Y435W mutant
same,activation of p38α MAPK,p38α MAPK [11],up to 4 fold
same,myoblast proliferation (BrdU-positive cells),C2C12 myoblasts [12],did not affect C2C12 myoblast proliferation
same,increase in IC50 for MKP7 relative to MKP5,MKP7,at least 16 fold
same,fold change of burst rate (k1),MKP5-CD [13]; 20 and 40 μM Compound 1,7 fold
same,burst rate (k1) in the presence of Compound 1,MKP5-CD [13]; 20 and 40 μM Compound 1 (8.4 ± 0.2 s^−1 without),1.2 ± 0.02 s⁻¹
same,"binding affinity for M431L, T432D and M431L/T432D mutants",[14],Concomitant reductions in the binding affinity
same,increase in IC50 for MKP3 relative to MKP5,MKP3,at least 16 fold
same,IC50,"MKP5-CD [15]; IC50 against MKP5-CD, p38α MAPK phosphopeptide substrate",~3.9 µM
same,extent of inhibition of MKP5-CD phosphatase activity,MKP5-CD [15]; p38α MAPK phosphopeptide,did not fully inhibit
